# Legend:
# [1] = Selectivity index, ratio of […] for cytotoxicity against mouse J774A.1 cells; assay type: toxicity, cell-based; details: read-out: Selectivity Index
# [2] = test system: Klebsiella pneumoniae; assay: Antibacterial activity against Klebsiella pneumoniae ATCC 13883 incubated for 24 hrs by resazurin dye based fluorimetric assay; assay type: functional, organism-based; details: ATCC 13883, 24 h
# Summary of the method: (§1)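 Resazurin microtiter assay: compounds from 10 mM DMSO stock, twofold serial dilutions from 64 µM final in growth medium, in triplicate. Inoculum from frozen glycerol stocks. Exposure 24 h, or 7 days for Mtb H37Ra (7H9 + 0.5% glycerol + 10% OADC). Then 0.01% resazurin was added and plates were incubated at 37°C until pink. Fluorescence read at ex 550/em 590 nm; mean of triplicates.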
# [3] = test system: Mycobacterium tuberculosis; assay: Antibacterial activity against Mycobacterium tuberculosis H37Ra ATCC 25177 incubated for 7 days by resazurin dye based fluorimetric assay; assay type: functional, organism-based; details: H37Ra ATCC 25177, 168 h; summary of the method: as §1
# [4] = target: T1, UGT (Homo sapiens, UniProt O60656+O75310+O75795+P06133+P0DTE4+P0DTE5+P16662+P19224+P22309+P22310+P35503+P35504+P36537+P54855+Q6UWM9+Q9BY64+Q9HAW7+Q9HAW8+Q9HAW9); assay: Microsomal stability in human liver microsomes assessed as UGT-mediated metabolism by measuring compound remaining at 5 uM and measured for 15 mins in presence of UDPGA by UPLC-MS/MS analysis (reference value: 100%); assay type: ADME; details: read-out: Stability
# Summary of the method: (§2)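 Compound at 5 µM with 0.5 mg/mL liver microsomes in PBS. Phase I was started with 1 mM NADPH; phase II used 2 mM UDPGA. Diclofenac served as reference. Samples taken at 0, 15, 30 and 60 min were quenched in ice-cold acetonitrile, centrifuged at 4°C and analysed by LC-MS. Mean of at least two replicates ± SD.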
# [5] = test system: UGT; assay: Microsomal stability in mouse liver microsomes assessed as UGT-mediated metabolism by measuring compound remaining at 5 uM and measured for 15 mins in presence of UDPGA by UPLC-MS/MS analysis (reference value: 100%); assay type: ADME; details: read-out: Stability; summary of the method: as §2
# [6] = test system: Mycobacterium tuberculosis; assay: Antimycobacterial activity against Mycobacterium tuberculosis H37Ra lux incubated for 7 days by luminometric assay; assay type: functional, organism-based; details: 168 h
# Summary of the method: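 Twofold serial dilutions in 7H9/OADC/glycerol, in triplicate, inoculated with a suspension of 10.000 RLU per mL. After 7 days, n-decanal (1% v/v in ethanol) was added and luminescence read. IC50 and MIC (90% growth reduction) were derived from the mean of triplicates.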
# [7] = target: T2, CYP450 (Homo sapiens, UniProt P04798+P05177+P05181+P08684+P10632+P10635+P11509+P11712+P13584+P20813+P20815+P20853+P24462+P24903+P33260+P33261+P51589+P78329+P98187+Q02928+Q08477+Q16678+Q16696+Q5TCH4+Q6VVX0+Q7Z449+Q8TAV3+Q96SQ9+Q9HB55); assay: Microsomal stability in human liver microsomes assessed as CYP450-mediated metabolism by measuring compound remaining at 5 uM and measured for 30 mins in presence of NADPH by UPLC-MS/MS analysis (reference value: 100%); assay type: ADME; details: read-out: Stability; summary of the method: as §2
# [8] = test system: Streptococcus pneumoniae; assay: Antibacterial activity against Streptococcus pneumoniae ATCC BAA-334 incubated for 24 hrs by resazurin dye based fluorimetric assay; assay type: functional, organism-based; details: ATCC BAA-334, 24 h; summary of the method: as §1
# [9] = target: T1, UGT; assay: Microsomal stability in human liver microsomes assessed as UGT-mediated metabolism by measuring compound remaining at 5 uM and measured for 60 mins in presence of UDPGA by UPLC-MS/MS analysis (reference value: 100%); assay type: ADME; details: read-out: Stability; summary of the method: as §2
# [10] = test system: Escherichia coli; assay: Antibacterial activity against Escherichia coli ATCC 8739 incubated for 24 hrs by resazurin dye based fluorimetric assay; assay type: functional, organism-based; details: ATCC 8739, ATCC 8739, 24 h; summary of the method: as §1
# [11] = target: T1, UGT; assay: Microsomal stability in human liver microsomes assessed as UGT-mediated metabolism by measuring compound remaining at 5 uM and measured for 30 mins in presence of UDPGA by UPLC-MS/MS analysis (reference value: 100%); assay type: ADME; details: read-out: Stability; summary of the method: as §2
# [12] = Cytotoxicity against mouse J774A.1 cells assessed as reduction in cell viability incubated for 24 hrs by neutral red uptake assay; assay type: cell-based, J774.A1
# Summary of the method: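 J774A.1 cells in DMEM + 10% iFCS, 37°C, 5% CO2, seeded at 40.000 cells/well and left overnight. Twofold dilutions from 128 µM final; 24 h exposure. Neutral red uptake for 3 h, dye extracted with 1:1 ethanol/acetic acid, OD read at 530 nm (reference 620 nm). CC50 = 50% reduction in uptake; mean of triplicates.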
# [13] = target: T2, CYP450; assay: Microsomal stability in human liver microsomes assessed as CYP450-mediated metabolism by measuring compound remaining at 5 uM and measured for 15 mins in presence of NADPH by UPLC-MS/MS analysis (reference value: 100%); assay type: ADME; details: read-out: Stability; summary of the method: as §2
# [14] = test system: UGT; assay: Microsomal stability in mouse liver microsomes assessed as UGT-mediated metabolism by measuring compound remaining at 5 uM and measured for 30 mins in presence of UDPGA by UPLC-MS/MS analysis (reference value: 100%); assay type: ADME; details: read-out: Stability; summary of the method: as §2
# [15] = test system: CYP450; assay: Microsomal stability in mouse liver microsomes assessed as CYP450-mediated metabolism by measuring compound remaining at 5 uM and measured for 60 mins in presence of NADPH by UPLC-MS/MS analysis (reference value: 100%); assay type: ADME; details: read-out: Stability; summary of the method: as §2
# [16] = target: T2, CYP450; assay: Microsomal stability in human liver microsomes assessed as CYP450-mediated metabolism by measuring compound remaining at 5 uM and measured for 60 mins in presence of NADPH by UPLC-MS/MS analysis (reference value: 100%); assay type: ADME; details: read-out: Stability; summary of the method: as §2
# [17] = test system: Enterococcus faecium; assay: Antibacterial activity against Enterococcus faecium ATCC 19434 incubated for 24 hrs by resazurin dye based fluorimetric assay; assay type: functional, organism-based; details: ATCC 19434, 24 h; summary of the method: as §1
# [18] = test system: CYP450; assay: Microsomal stability in mouse liver microsomes assessed as CYP450-mediated metabolism by measuring compound remaining at 5 uM and measured for 15 mins in presence of NADPH by UPLC-MS/MS analysis (reference value: 100%); assay type: ADME; details: read-out: Stability; summary of the method: as §2
# [19] = test system: Pseudomonas aeruginosa; assay: Antibacterial activity against Pseudomonas aeruginosa ATCC 9027 incubated for 24 hrs by resazurin dye based fluorimetric assay; assay type: functional, organism-based; details: ATCC 9027, 24 h; summary of the method: as §1
# [20] = test system: Staphylococcus aureus; assay: Antibacterial activity against Staphylococcus aureus ATCC 6538 incubated for 24 hrs by resazurin dye based fluorimetric assay; assay type: functional, organism-based; details: ATCC 6538, 24 h; summary of the method: as §1
# [21] = test system: CYP450; assay: Microsomal stability in mouse liver microsomes assessed as CYP450-mediated metabolism by measuring compound remaining at 5 uM and measured for 30 mins in presence of NADPH by UPLC-MS/MS analysis (reference value: 100%); assay type: ADME; details: read-out: Stability; summary of the method: as §2
# [22] = Antimycobacterial activity against Mycobacterium avium subsp. avium ATCC 25291 by resazurin dye based fluorimetric assay; assay type: functional
# Summary of the method: (§3)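 Resazurin microtiter method as for the bacterial panel. Mycobacteria grown in 7H9 with 10% OADC and 0.5% glycerol; for BCG, 0.05% Tween 80 replaced the glycerol. Cultures were sonicated and needle-passed to single cells. Incubation at 37°C, or 32°C for M. marinum. Fluorescence read at ex 550/em 590 nm; mean of triplicates.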
# [23] = test system: Mycobacterium marinum; assay: Antimycobacterial activity against Mycobacterium marinum NCTC 2275 by resazurin dye based fluorimetric assay; assay type: functional, organism-based; summary of the method: as §3
# [24] = test system: UGT; assay: Microsomal stability in mouse liver microsomes assessed as UGT-mediated metabolism by measuring compound remaining at 5 uM and measured for 60 mins in presence of UDPGA by UPLC-MS/MS analysis (reference value: 100%); assay type: ADME; details: read-out: Stability; summary of the method: as §2
structure (smiles),measurement,setting,value
O=C1C2=C(C(=O)c3c1cnc1cc(F)ccc31)C1CCC2C1 (stereo not given),selectivity ratio,[1],3.44
same,IC50,[2],> 64 µM
same,IC50,[3],1 to 2 µM
same,"remaining at 0.25 h, 5 µM",[4],79%
same,"remaining at 0.25 h, 5 µM",[5],89%
same,IC50,[6],1.8 µM
same,MIC90,[6],10.2 µM
same,"remaining at 0.5 h, 5 µM",[7],100%
same,IC50,[8],32 to 64 µM
same,"remaining at 1 h, 5 µM",[9],60%
same,IC50,[10],> 64 µM
same,"remaining at 0.5 h, 5 µM",[11],76%
same,CC50 at 24 h,[12],35.2 µM
same,"remaining at 0.25 h, 5 µM",[13],100%
same,"remaining at 0.5 h, 5 µM",[14],88%
same,"remaining at 1 h, 5 µM",[15],100%
same,"remaining at 1 h, 5 µM",[16],100%
same,IC50,[17],> 64 µM
same,"remaining at 0.25 h, 5 µM",[18],100%
same,IC50,[19],> 64 µM
same,IC50,[20],> 64 µM
same,"remaining at 0.5 h, 5 µM",[21],100%
same,IC50,[22],0.43 µM
same,IC50,[23],3.22 µM
same,"remaining at 1 h, 5 µM",[24],73%
